# Screening data (PubChem BioAssay)
# Rows were chosen to be rich in hits. Some 0.91% of all compounds tested hit in one or more screens of this group.
# Arbovirus anti – antivirals against arbovirus infection; arbovirus infection cell-based antiviral screen; inhibition, % at 10 µM; 0.37% of 200,000 active; in the data active = inhibition above about 30%
# Lipid droplet – modulators of hepatic lipid droplet formation; AML12 mouse hepatocytes, oleate lipid droplets, BODIPY imaging; inhibition, % at 6.5 µM; 0.4% of 240,000 active; AID 1656;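 active = lipid droplet intensity inhibited by at least 50%, with more than 500 cells counted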
#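 Test system: AML12 hepatocytes (mouse); reagent: oleate loading, 100 µM; dosing: one dose, 6.5 µM compound; incubation: overnight exposure; signal: fluorescence imaging, 20x objective, two fields per well; read-out basis: % inhibition of corrected integrated BODIPY droplet signal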
# Pf gamet viab – kills late stage P. falciparum gametocytes | AID 743093 | inhibition, % at 10.9 µM | 0.065% of 150,000 active | P. falciparum stage V gametocytes, ATP luminescence, 24 h;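 active = inhibition above the mean plus 3 SD of compounds within the control limits, set per campaign, cut at about 38% in these data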;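 note: 0% = DMSO wells and 100% = medium only without gametocytes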
# TNF necrop inh – blocks TNF-alpha induced death of Jurkat FADD-/- cells; Jurkat FADD-/- TNF necroptosis rescue, ATP luminescence, 24 h; 0 = TNF only, 100 = no-TNF cells; activation (protection from cell death), % at 10 µM; 0.068% of 220,000 active; AID 463075;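 active = activation, meaning protection from cell death, of at least 50% relative to plate controls; inactive = activation below 50%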;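 note: necroptosis triggered by 40 ng/mL TNF-alpha added together with compound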
# zVAD death inh – blocks zVAD induced death of L929 cells; 0.38% of 220,000 active; viability rescue, % at 10 µM; L929 zVAD necroptosis rescue, ATP luminescence, 24 h; with zVAD 60 µM;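 active = activation, scaled between plate controls, above about 75%, limit read from the data; inactive = activation under that limit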;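 note: 0% = zVAD with DMSO and 100% = DMSO alone without zVAD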
# The depositor's hits bear a star; nt = no result shown.
SMILES,Arbovirus anti,Lipid droplet,Pf gamet viab,TNF necrop inh,zVAD death inh
CCCN1CCC(=NNc2ccc(S(=O)(=O)N3CCOCC3)cc2[N+](=O)[O-])CC1,-17,-126,6,-5,-1
CN1CCN(NC(=O)c2cccc(C(F)(F)F)c2)CC1,nt,1,8,2,0
CC(=O)c1cccc(NS(=O)(=O)N2CCOCC2)c1,nt,-6,nt,nt,nt
CCn1ncc(C2=NOC(C(=O)Nc3cnn(C45CC6CC(CC(C6)C4)C5)c3)C2)c1C (configuration not stated),-2,nt,nt,-5,87*
COc1ccc(-c2nnc(-c3cc(OC)c(OC)c(OC)c3)o2)cc1OC,38*,-8,nt,-8,nt
N#C/C(=C\c1cc2ccccc2nc1N1CCCCC1)C(N)=O,35*,6,24,1,1
COc1cc(CN(C)c2ncnc3sccc23)ccc1OC(F)F,nt,-20,nt,nt,nt
CCOc1ccccc1C1CC(=O)NC(SCC(=O)Nc2nccs2)=C1C#N (configuration not stated),0,-4,2,82*,93*
Oc1ccc2ccccc2c1N=Nc1ccccn1,-23,-20,14,-15,29
COc1ccc(-c2noc(CNC(=O)c3ccc4c(c3)OCO4)n2)cc1OC,nt,-3,nt,nt,nt
O=C(NNS(=O)(=O)c1ccc(Br)cc1)c1cccs1,-8,-3,-9,1,6
CCOC(=O)c1c(NC(=O)CSc2ncn[nH]2)sc(C)c1C,45*,7,-38,-1,0
CCN(CCO)C(=O)c1ccc2nc(Cc3ccc(OC)cc3)oc2c1,nt,nt,-5,nt,nt
COC(=O)CSC1=C(C#N)C(c2ccc(C(C)C)cc2)CC(=O)N1 (configuration not stated),-7,nt,nt,56*,9
COc1ccc(CNC(=O)CCCCCn2c(SCC#N)nc3cc4c(cc3c2=O)OCO4)cc1,2,56*,7,4,-1
CCOC(=O)N1CCN(C(=O)CCNS(=O)(=O)c2cc(Br)cnc2N)CC1,-2,nt,nt,18,86*
COc1cccc(Oc2ccc(S(=O)(=O)N3CCCC3)cc2[N+](=O)[O-])c1,nt,-5,nt,nt,nt
COC(=O)c1ccc2c(c1)C(C)(C)C(/C=C/c1ccc(O)cc1)=[N+]2C,-40,119*,nt,-12,15
COc1ccc(-c2ccc(=O)n(Cc3cccc([N+](=O)[O-])c3)n2)cc1,-5,52*,11,-2,0
CC(=O)OCC(OC(C)=O)C(OC(C)=O)C(OC(C)=O)C(=O)Nc1cccc(C)c1 (configuration not stated),nt,11,5,-1,0
CCc1ccc(S(=O)(=O)c2ccc(-n3nc(C)cc3N)cc2)cc1,33*,-3,-2,-3,1
O=C(Nc1ccc(C(=O)O)cc1)/C(=C\C=C\c1ccccc1)NC(=O)c1ccc(Br)cc1,7,12,-29,1,0
CCc1nnc(NC(=O)C2=CCN(S(=O)(=O)c3ccc(F)cc3)CC2)s1,nt,-49,20,2,0
CC1CCCN(C2=C(NS(=O)(=O)c3ccc(Cl)cc3)C(=O)c3ccccc3C2=O)C1 (configuration not stated),-13,57*,-16,-3,-1
Cc1ccc(Oc2ccccc2/C=C2\SC(=O)N(C)C2=O)cc1,10,nt,-8,52*,0
SMILES,Arbovirus anti,Lipid droplet,Pf gamet viab,TNF necrop inh,zVAD death inh
O=C(NC1=NCCS1)c1ccc(Cl)c(S(=O)(=O)N2CCCC2)c1,32*,-2,nt,1,1
CCOc1ccc(CCNC(=O)CSc2nn(-c3ccc(C)c(Cl)c3)c(=S)s2)cc1OCC,-5,70*,-23,3,1
O=S(=O)(c1ccc(Oc2ccc(Cl)cc2)c(S(=O)(=O)N2CCCCC2)c1)N1CCCCC1,38*,nt,5,2,0
Cc1cc2ncc(-c3cccs3)nc2cc1C,nt,12,nt,nt,nt
O=C(CSCc1ccc(Cl)cc1)Nc1cccc(C(=O)Nc2ccccc2C(=O)O)c1,36*,1,-26,-1,0
C/C(CCS(=O)(=O)c1ccccc1)=N/O,-2,11,38*,1,1
Cc1ccnc(NC(c2cccnc2)c2ccc3cccnc3c2O)c1 (configuration not stated),-18,4,-3,-6,-1
COc1ccc(C2c3[nH]c4ccccc4c3CCN2C(=O)c2ccc(=O)n(C)n2)c(F)c1 (configuration not stated),-6,4,-6,-2,0
CCOC(=O)CC1CCCCN1Cc1cn(C)nc1-c1ccc2c(c1)OCCO2 (configuration not stated),-2,15,42*,2,0
COc1cc2ncnc(NCc3cccc(Cl)c3)c2cc1OC,-19,51*,-1,0,13
CCOC(=O)c1c(-c2ccccc2)csc1NC(=S)N(CC)CC,37*,0,7,1,0
